{"data": "Measurements gathered from unrelated publications", "target": "Mitogen-activated protein kinase kinase kinase kinase 1 (MAP4K1, Homo sapiens, UniProt Q92918)", "note": "Lines come from different studies, so protocols differ."}
{"SMILES": "Nc1ncnc2occ(-c3ccc(NC(=O)Nc4cc(C(F)(F)F)ccc4F)cc3)c12", "read-out": "cell-free assay", "action": "inhibitor", "tested at": "20 µM", "quantity": "remaining signal", "result": "0.7%"}
{"SMILES": "CN1CC(Oc2cnc(C#N)cc2-c2ccn3nc(NC(=O)C4CC4)cc3c2)C1", "read-out": "enzyme activity", "action": "inhibitor", "tested at": "1 µM", "quantity": "inhibition", "result": "4%"}
{"SMILES": "CCS(=O)(=O)c1cc2cc(C[C@](O)(CC(C)(C)c3ccc(F)cc3C(N)=O)C(F)(F)F)[nH]c2cn1", "read-out": "cell-free assay", "technique": "competition with immobilised ligand", "tested at": "1 µM", "quantity": "remaining binding", "result": "100%"}
{"SMILES": "Cc1sc(C(=O)NC2COC2)cc1-n1cc(NC(=O)Nc2c(F)cccc2Cl)cn1", "read-out": "enzyme activity", "action": "inhibitor", "tested at": "10 µM", "quantity": "remaining activity", "result": "99.2%"}
{"SMILES": "CC(=O)N1CCC(c2ccc(C(=O)NC(=N)N)cc2C(F)(F)F)CC1", "read-out": "cell-free assay", "technique": "competition with immobilised ligand", "tested at": "1 µM", "quantity": "remaining binding", "result": "100%"}
{"SMILES": "Cc1ccc(C(=O)Nc2ccc(CN3CCN(C)CC3)c(C(F)(F)F)c2)cc1C#Cc1cnc2cccnn12", "read-out": "enzyme activity", "action": "inhibitor", "tested at": "23.5 nM", "quantity": "remaining activity", "result": "8.5%"}
{"SMILES": "O=C(Nc1cnn(-c2csc(C(=O)NC3COC3)c2)c1)Nc1ccccc1Cl", "read-out": "enzyme activity", "action": "inhibitor", "tested at": "5 µM", "quantity": "remaining activity", "result": "132%"}
{"SMILES": "Cc1ccc(C(=O)NCc2ccsc2)cc1C#Cc1cn(C(C)C)c2ncnc(N)c12", "read-out": "enzyme activity", "action": "inhibitor", "tested at": "1 µM", "quantity": "activity vs control", "result": "85%"}
{"SMILES": "CC(C)(O)[C@H]1CC[C@H](Nc2ccc3ncc(-c4cccc(C(F)(F)F)c4)n3n2)CC1", "read-out": "enzyme activity", "action": "inhibitor", "tested at": "1 µM", "quantity": "remaining activity", "result": "79.6%"}
{"SMILES": "COc1cc(Cl)c(C(=O)N[C@@H](CN[C@H]2CC[C@@H](N)CC2)Cc2ccc(C#N)cc2)cc1-c1ccc(CN[C@H](C)c2ccc(C)cc2)o1", "read-out": "enzyme activity", "action": "inhibitor", "tested at": "1 µM", "quantity": "remaining activity", "result": "96%"}
{"SMILES": "COc1cc2nccc(Oc3ccc(NC(=O)c4c5n(n(-c6ccc(F)cc6)c4=O)CCCC5)cc3)c2cc1OC", "read-out": "enzyme activity", "action": "inhibitor", "tested at": "0.1 µM", "quantity": "inhibition", "result": "11%"}
{"SMILES": "CC/C(=N\\NC(=O)NCc1cccc(O)c1)c1ccc(O)c(C)c1O", "read-out": "enzyme activity", "action": "inhibitor", "tested at": "0.1 µM", "quantity": "inhibition", "result": "17.1%"}
